# Like-named read-outs stand apart in the source and are kept apart here.
# Type: in vivo, human
# How it was run: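 Adults with advanced solid tumours (ECOG 0–1; TP53 wild-type or unknown) received oral test compound on day 1 of 21-day cycles or days 1 and 8 of 28-day cycles, until progression or unacceptable toxicity. Antiemetic prophylaxis followed guidelines. AE incidence and severity were graded per NCI CTCAE v5.0 and summarised descriptively.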
compound,measurement,setting,value
Cc1c(C(=O)O)ccc2c3n(nc12)[C@@H]1[C@H](C3)N(CC2CC2)[C@@]2(C(=O)Nc3cc(Cl)ccc32)[C@H]1c1cccc(Cl)c1F [brigimadlin],Any AE,All patients (N = 54),54 (100.0) n (%)
same,Any AE (any cause) leading to study drug discontinuation,All patients (N = 54),3 (5.6) n (%)
same,Any AE (any cause) leading to study drug dose reduction,All patients (N = 54),19 (35.2) n (%)
same,Any TRAE,All patients (N = 54),50 (92.6) n (%)
same,Any grade ≥3 AE,All patients (N = 54),33 (61.1) n (%)
same,Any grade ≥3 TRAE,All patients (N = 54),25 (46.3) n (%)
same,Serious AEs (any cause),All patients (N = 54),18 (33.3) n (%)
same,"TRAE Alopecia, All grades",All patients (N = 54),12 (22.2) n (%)
same,"TRAE Alopecia, Grade ≥3",All patients (N = 54),0 n (%)
same,"TRAE Anemia, All grades",All patients (N = 54),16 (29.6) n (%)
same,"TRAE Anemia, Grade ≥3",All patients (N = 54),5 (9.3) n (%)
same,"TRAE Decreased appetite, All grades",All patients (N = 54),17 (31.5) n (%)
same,"TRAE Decreased appetite, Grade ≥3",All patients (N = 54),0 n (%)
same,"TRAE Decreased lymphocyte count, All grades",All patients (N = 54),7 (13.0) n (%)
same,"TRAE Decreased lymphocyte count, Grade ≥3",All patients (N = 54),4 (7.4) n (%)
same,"TRAE Decreased weight, All grades",All patients (N = 54),4 (7.4) n (%)
same,"TRAE Decreased weight, Grade ≥3",All patients (N = 54),0 n (%)
same,"TRAE Decreased white blood cell count, All grades",All patients (N = 54),13 (24.1) n (%)
same,"TRAE Decreased white blood cell count, Grade ≥3",All patients (N = 54),7 (13.0) n (%)
same,"TRAE Diarrhea, All grades",All patients (N = 54),16 (29.6) n (%)
same,"TRAE Diarrhea, Grade ≥3",All patients (N = 54),0 n (%)
same,"TRAE Dysgeusia, All grades",All patients (N = 54),10 (18.5) n (%)
same,"TRAE Dysgeusia, Grade ≥3",All patients (N = 54),0 n (%)
same,"TRAE Fatigue, All grades",All patients (N = 54),25 (46.3) n (%)
same,"TRAE Fatigue, Grade ≥3",All patients (N = 54),1 (1.9) n (%)
same,"TRAE Gastroesophageal reflux disease, All grades",All patients (N = 54),5 (9.3) n (%)
same,"TRAE Gastroesophageal reflux disease, Grade ≥3",All patients (N = 54),0 n (%)
same,"TRAE Increased alanine aminotransferase, All grades",All patients (N = 54),3 (5.6) n (%)
same,"TRAE Increased alanine aminotransferase, Grade ≥3",All patients (N = 54),0 n (%)
same,"TRAE Increased aspartate aminotransferase, All grades",All patients (N = 54),5 (9.3) n (%)
same,"TRAE Increased aspartate aminotransferase, Grade ≥3",All patients (N = 54),0 n (%)
same,"TRAE Nausea, All grades",All patients (N = 54),40 (74.1) n (%)
same,"TRAE Nausea, Grade ≥3",All patients (N = 54),4 (7.4) n (%)
same,"TRAE Neutropenia, All grades",All patients (N = 54),16 (29.6) n (%)
same,"TRAE Neutropenia, Grade ≥3",All patients (N = 54),13 (24.1) n (%)
same,"TRAE Thrombocytopenia, All grades",All patients (N = 54),24 (44.4) n (%)
same,"TRAE Thrombocytopenia, Grade ≥3",All patients (N = 54),14 (25.9) n (%)
same,"TRAE Vomiting, All grades",All patients (N = 54),28 (51.9) n (%)
same,"TRAE Vomiting, Grade ≥3",All patients (N = 54),1 (1.9) n (%)
same,patients with neutropenia leading to dose reduction,D1D8q4w,four
same,patients with thrombocytopenia leading to dose reduction,D1D8q4w,four
same,serious AE thrombocytopenia,D1D8q4w,three
same,Any AE,D1D8q4w (n = 25),25 (100.0) n (%)
same,Any AE (any cause) leading to study drug discontinuation,D1D8q4w (n = 25),1 (4.0) n (%)
same,Any AE (any cause) leading to study drug dose reduction,D1D8q4w (n = 25),8 (32.0) n (%)
same,Any TRAE,D1D8q4w (n = 25),23 (92.0) n (%)
same,Any grade ≥3 AE,D1D8q4w (n = 25),12 (48.0) n (%)
same,Any grade ≥3 TRAE,D1D8q4w (n = 25),8 (32.0) n (%)
same,Serious AEs (any cause),D1D8q4w (n = 25),9 (36.0) n (%)
same,"TRAE Alopecia, All grades",D1D8q4w (n = 25),6 (24.0) n (%)
same,"TRAE Alopecia, Grade ≥3",D1D8q4w (n = 25),0 n (%)
same,"TRAE Anemia, All grades",D1D8q4w (n = 25),4 (16.0) n (%)
same,"TRAE Anemia, Grade ≥3",D1D8q4w (n = 25),2 (8.0) n (%)
same,"TRAE Decreased appetite, All grades",D1D8q4w (n = 25),7 (28.0) n (%)
same,"TRAE Decreased appetite, Grade ≥3",D1D8q4w (n = 25),0 n (%)
same,"TRAE Decreased lymphocyte count, All grades",D1D8q4w (n = 25),2 (8.0) n (%)
same,"TRAE Decreased lymphocyte count, Grade ≥3",D1D8q4w (n = 25),1 (4.0) n (%)
same,"TRAE Decreased weight, Grade ≥3",D1D8q4w (n = 25),0 n (%)
same,"TRAE Decreased white blood cell count, All grades",D1D8q4w (n = 25),4 (16.0) n (%)
same,"TRAE Decreased white blood cell count, Grade ≥3",D1D8q4w (n = 25),2 (8.0) n (%)
same,"TRAE Diarrhea, All grades",D1D8q4w (n = 25),8 (32.0) n (%)
same,"TRAE Diarrhea, Grade ≥3",D1D8q4w (n = 25),0 n (%)
same,"TRAE Dysgeusia, All grades",D1D8q4w (n = 25),5 (20.0) n (%)
same,"TRAE Dysgeusia, Grade ≥3",D1D8q4w (n = 25),0 n (%)
same,"TRAE Fatigue, All grades",D1D8q4w (n = 25),10 (40.0) n (%)
same,"TRAE Fatigue, Grade ≥3",D1D8q4w (n = 25),0 n (%)
same,"TRAE Gastroesophageal reflux disease, All grades",D1D8q4w (n = 25),3 (12.0) n (%)
same,"TRAE Gastroesophageal reflux disease, Grade ≥3",D1D8q4w (n = 25),0 n (%)
same,"TRAE Increased alanine aminotransferase, All grades",D1D8q4w (n = 25),0 n (%)
same,"TRAE Increased alanine aminotransferase, Grade ≥3",D1D8q4w (n = 25),0 n (%)
same,"TRAE Increased aspartate aminotransferase, All grades",D1D8q4w (n = 25),1 (4.0) n (%)
same,"TRAE Increased aspartate aminotransferase, Grade ≥3",D1D8q4w (n = 25),0 n (%)
same,"TRAE Nausea, All grades",D1D8q4w (n = 25),19 (76.0) n (%)
same,"TRAE Nausea, Grade ≥3",D1D8q4w (n = 25),0 n (%)
same,"TRAE Neutropenia, All grades",D1D8q4w (n = 25),6 (24.0) n (%)
same,"TRAE Neutropenia, Grade ≥3",D1D8q4w (n = 25),5 (20.0) n (%)
same,"TRAE Thrombocytopenia, Grade ≥3",D1D8q4w (n = 25),5 (20.0) n (%)
same,"TRAE Vomiting, All grades",D1D8q4w (n = 25),15 (60.0) n (%)
same,"TRAE Vomiting, Grade ≥3",D1D8q4w (n = 25),1 (4.0) n (%)
same,patients with nausea leading to dose reduction,D1q3w,three
same,patients with thrombocytopenia leading to dose reduction,D1q3w,four
same,serious AE neutropenia,D1q3w,three
same,serious AE thrombocytopenia,D1q3w,three
same,Any AE,D1q3w (n = 29),29 (100.0) n (%)
same,Any AE (any cause) leading to study drug discontinuation,D1q3w (n = 29),2 (6.9) n (%)
same,Any AE (any cause) leading to study drug dose reduction,D1q3w (n = 29),11 (37.9) n (%)
same,Any TRAE,D1q3w (n = 29),27 (93.1) n (%)
same,Any grade ≥3 AE,D1q3w (n = 29),21 (72.4) n (%)
same,Any grade ≥3 TRAE,D1q3w (n = 29),17 (58.6) n (%)
same,Serious AEs (any cause),D1q3w (n = 29),9 (31.0) n (%)
same,"TRAE Alopecia, All grades",D1q3w (n = 29),6 (20.7) n (%)
same,"TRAE Alopecia, Grade ≥3",D1q3w (n = 29),0 n (%)
same,"TRAE Anemia, All grades",D1q3w (n = 29),12 (41.4) n (%)
same,"TRAE Anemia, Grade ≥3",D1q3w (n = 29),3 (10.3) n (%)
same,"TRAE Decreased appetite, All grades",D1q3w (n = 29),10 (34.5) n (%)
same,"TRAE Decreased appetite, Grade ≥3",D1q3w (n = 29),0 n (%)
same,"TRAE Decreased lymphocyte count, All grades",D1q3w (n = 29),5 (17.2) n (%)
same,"TRAE Decreased lymphocyte count, Grade ≥3",D1q3w (n = 29),3 (10.3) n (%)
same,"TRAE Decreased weight, All grades",D1q3w (n = 29),3 (10.3) n (%)
same,"TRAE Decreased weight, Grade ≥3",D1q3w (n = 29),0 n (%)
same,"TRAE Decreased white blood cell count, All grades",D1q3w (n = 29),9 (31.0) n (%)
same,"TRAE Decreased white blood cell count, Grade ≥3",D1q3w (n = 29),5 (17.2) n (%)
same,"TRAE Diarrhea, All grades",D1q3w (n = 29),8 (27.6) n (%)
same,"TRAE Diarrhea, Grade ≥3",D1q3w (n = 29),0 n (%)
same,"TRAE Dysgeusia, All grades",D1q3w (n = 29),5 (17.2) n (%)
same,"TRAE Dysgeusia, Grade ≥3",D1q3w (n = 29),0 n (%)
same,"TRAE Fatigue, All grades",D1q3w (n = 29),15 (51.7) n (%)
same,"TRAE Fatigue, Grade ≥3",D1q3w (n = 29),1 (3.4) n (%)
same,"TRAE Gastroesophageal reflux disease, All grades",D1q3w (n = 29),2 (6.9) n (%)
same,"TRAE Gastroesophageal reflux disease, Grade ≥3",D1q3w (n = 29),0 n (%)
same,"TRAE Increased alanine aminotransferase, All grades",D1q3w (n = 29),3 (10.3) n (%)
same,"TRAE Increased alanine aminotransferase, Grade ≥3",D1q3w (n = 29),0 n (%)
same,"TRAE Increased aspartate aminotransferase, All grades",D1q3w (n = 29),4 (13.8) n (%)
same,"TRAE Increased aspartate aminotransferase, Grade ≥3",D1q3w (n = 29),0 n (%)
same,"TRAE Nausea, All grades",D1q3w (n = 29),21 (72.4) n (%)
same,"TRAE Nausea, Grade ≥3",D1q3w (n = 29),4 (13.8) n (%)
same,"TRAE Neutropenia, Grade ≥3",D1q3w (n = 29),8 (27.6) n (%)
same,"TRAE Thrombocytopenia, All grades",D1q3w (n = 29),15 (51.7) n (%)
same,"TRAE Thrombocytopenia, Grade ≥3",D1q3w (n = 29),9 (31.0) n (%)
same,"TRAE Vomiting, All grades",D1q3w (n = 29),13 (44.8) n (%)
same,"TRAE Vomiting, Grade ≥3",D1q3w (n = 29),0 n (%)
same,TRAE neutropenia grade 3,all 54 patients,9.3%
same,TRAE neutropenia grade 4,all 54 patients,14.8%
same,TRAE thrombocytopenia grade 3,all 54 patients,13.0%
same,TRAE thrombocytopenia grade 4,all 54 patients,13.0%
same,grade ≥3 TRAE neutropenia,all 54 patients,24.1%
same,grade ≥3 TRAE thrombocytopenia,all 54 patients,25.9%
same,patients with a grade ≥3 AE,all 54 patients,61.1%
same,patients with a serious AE,all 54 patients,33.3%
same,patients with grade ≥3 TRAEs,all 54 patients,46.3%
same,patients with investigator-reported TRAEs,all 54 patients,92.6%
same,TRAE nausea,"all 54 patients, all grades",74.1%
same,TRAE vomiting,"all 54 patients, all grades",51.9%
same,treatment discontinuation due to a hematologic TRAE,both treatment arms,no patient discontinued treatment with brigimadlin due to a hematologic TRAE

# From PMC10401071 (Cancer Discovery, 2023)
